Reference: ChEMBL document CHEMBL3867441, “Boesenberols, Pimarane Diterpenes with TRAIL-Resistance-Overcoming Activity from Boesenbergia pandurata” (J Nat Prod, 2016)
Active and inactive are the calls of the source. The calls are words filed in the database; no cut-off is given here.

Legend:
AGS [1] = experiment: Potentiation of TRAIL-induced cytotoxicity against human AGS cells assessed as reduction in cell viability at 10 to 40 uM measured after 24 hrs by FMCA method; assay type: functional, cell-based
In short: (§1)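 FMCA viability assay in TRAIL-resistant AGS cells or HEK293 cells (HEK293 in DMEM, 10% FBS, 1% penicillin-streptomycin). Cells are seeded at 6 × 10^3 per well, left 24 h at 37 °C in 5% CO2, then exposed to test sample at several doses with or without TRAIL (100 ng/mL) for 24 h. Cells are PBS-washed and given […] (10 μg/mL) in PBS for 1 h at 37 °C. Fluorescence is read at ex 485/em 538 nm. Means ± SD, n = 4; luteolin is the positive control and DMSO the negative control.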

AGS [2] = experiment: Potentiation of TRAIL-induced cytotoxicity in human AGS cells assessed as reduction in cell viability at 5 to 25 uM measured after 24 hrs by FMCA method; assay type: functional, cell-based; in short: as §1
[3] = Cytotoxicity against HEK293 cells assessed as reduction in cell viability up to 30 uM measured after 24 hrs in presence of TRIAL by FMCA method; assay type: toxicity, cell-based; settings: human, hek293, 24 h; in short: as §1
[4] = Upregulation of DR4 protein expression in human AGS cells measured after 24 hrs by Western blot analysis; assay type: functional, cell-based
In short: (§2)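 Western blot in AGS cells. Cells are seeded for 24 h and treated with compound at the indicated concentrations for 24 h. Lysis is in Tris·HCl (20 mM, pH 7.4), NaCl 150 mM, 0.5% Triton X-100, 0.5% deoxycholate, EDTA 10 mM, orthovanadate 1 mM, NaF 0.1 mM and protease inhibitors. Proteins are run on 12.5% SDS-PAGE and transferred to PVDF, blocked in 5% milk/TBST, probed with primary and then HRP secondary antibodies, and detected by ECL. β-Actin is the internal control.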

[5] = Upregulation of DR5 protein expression in human AGS cells measured after 24 hrs by Western blot analysis; assay type: functional, cell-based; in short: as §2
[6] = Upregulation of Fas protein expression in human AGS cells measured after 24 hrs by Western blot analysis; assay type: functional, cell-based; in short: as §2
[7] = Upregulation of cleaved caspase-8 expression in human AGS cells at 8 to 24 uM measured after 24 hrs by Western blot analysis; assay type: functional, cell-based; in short: as §2
[8] = Upregulation of Bax protein expression in human AGS cells at 8 to 24 uM measured after 24 hrs by Western blot analysis; assay type: functional, cell-based; in short: as §2
[9] = Upregulation of cleaved caspase9 expression in human AGS cells at 8 to 24 uM measured after 24 hrs by Western blot analysis; assay type: functional, cell-based; in short: as §2
[10] = Upregulation of cleaved caspase3 expression in human AGS cells at 8 to 24 uM measured after 24 hrs by Western blot analysis; assay type: functional, cell-based; in short: as §2
[11] = Upregulation of p53 protein expression in human AGS cells measured after 24 hrs by Western blot analysis; assay type: functional, cell-based; in short: as §2
[12] = Upregulation of CHOP expression in human AGS cells measured after 24 hrs by Western blot analysis; assay type: functional, cell-based; in short: as §2
[13] = Downregulation of GSK-3beta protein expression in human AGS cells measured after 24 hrs by Western blot analysis; assay type: functional, cell-based; in short: as §2
[14] = Downregulation of Bcl2 protein expression in human AGS cells measured after 24 hrs by Western blot analysis; assay type: functional, cell-based; in short: as §2
[15] = Downregulation of c-FLIP expression in human AGS cells at 8 to 24 uM measured after 24 hrs by Western blot analysis; assay type: functional, cell-based; in short: as §2
AGS [16] = experiment: Induction of apoptosis in human AGS cells assessed as cleaved caspase3 level at 16 uM measured after 24 hrs by Western blot analysis relative to control; assay type: functional
In short: (§3)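 Western blot in AGS cells for cleaved caspases-3, -8 and -9. Cells are seeded for 24 h, then given compound at 16 μM, TRAIL (100 ng/mL), or both together for 24 h. Lysates are made in the Tris/Triton/deoxycholate lysis buffer with protease inhibitors and run on 12.5% SDS-PAGE. Proteins are transferred to PVDF, immunodetected with HRP secondary antibodies and read by ECL chemiluminescence.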

AGS [17] = experiment: Induction of apoptosis in human AGS cells assessed as cleaved caspase8 level at 16 uM measured after 24 hrs by Western blot analysis relative to control; assay type: functional; in short: as §3
AGS [18] = experiment: Induction of apoptosis in human AGS cells assessed as cleaved caspase9 level at 16 uM measured after 24 hrs by Western blot analysis relative to control; assay type: functional; in short: as §3
AGS [19] = experiment: Potentiation of TRAIL-induced apoptosis in human AGS cells assessed as increase in cleaved caspase3 level at 16 uM measured after 24 hrs by Western blot analysis; assay type: functional; in short: as §3
AGS [20] = experiment: Potentiation of TRAIL-induced apoptosis in human AGS cells assessed as increase in cleaved caspase8 level at 16 uM measured after 24 hrs by Western blot analysis; assay type: functional; in short: as §3
AGS [21] = experiment: Potentiation of TRAIL-induced apoptosis in human AGS cells assessed as increase in cleaved caspase9 level at 16 uM measured after 24 hrs by Western blot analysis; assay type: functional; in short: as §3
AGS [22] = experiment: Potentiation of TRAIL-induced cytotoxicity against human AGS cells assessed as reduction in cell viability at 40 to 120 uM measured after 24 hrs by FMCA method; assay type: functional, cell-based; in short: as §1
AGS [23] = experiment: Potentiation of TRAIL-induced cytotoxicity against human AGS cells assessed as reduction in cell viability at 10 to 30 uM measured after 24 hrs by FMCA method; assay type: functional, cell-based; in short: as §1
AGS [24] = experiment: Potentiation of TRAIL-induced cytotoxicity against human AGS cells assessed as reduction in cell viability at 5 to 30 uM measured after 24 hrs by FMCA method; assay type: functional, cell-based; in short: as §1
AGS [25] = experiment: Potentiation of TRAIL-induced cytotoxicity against human AGS cells assessed as reduction in cell viability at 20 to 80 uM measured after 24 hrs by FMCA method; assay type: functional, cell-based; in short: as §1
AGS [26] = experiment: Potentiation of TRAIL-induced cytotoxicity against human AGS cells assessed as reduction in cell viability at 20 to 60 uM measured after 24 hrs by FMCA method; assay type: functional, cell-based; in short: as §1
AGS [27] = experiment: Potentiation of TRAIL-induced cytotoxicity against human AGS cells assessed as reduction in cell viability at 10 to 50 uM measured after 24 hrs by FMCA method; assay type: functional, cell-based; in short: as §1

With `C=C[C@@]1(C)CCC2=C([C@H]1OC)[C@H](OC)[C@@H](O)[C@H]1C(C)(C)CCC[C@]21C` the Activity (AGS [1]) was “Active”.

With `C=C[C@]1(C)C=C2C[C@@H](OC(C)=O)[C@H]3C(C)(C)CC[C@H](O)[C@]3(C)[C@@]2(O)CC1` the Activity (AGS [2]) was “Active”, the Activity [3] was “Non-Toxic” and the Activity [4] was “Dose-dependent effect”. For the same compound, the Activity [5] was “Dose-dependent effect”, the Activity [6] was “Dose-dependent effect” and the Activity [7] was “Active”. For the same compound, the Activity [8] was “Active”, the Activity [9] was “Active” and the Activity [10] was “Active”. The Activity [11] was “Dose-dependent effect”, the Activity [12] was “Dose-dependent effect” and the Activity [13] was “Dose-dependent effect”. For the same compound, the Activity [14] was “Dose-dependent effect”, the Activity [15] was “Active” and the Activity (AGS [16]) was 0%. The Activity (AGS [17]) was 0%, the Activity (AGS [18]) was 15% and the Activity (AGS [19]) was 68%. The Activity (AGS [20]) was 65% and the Activity (AGS [21]) was 75%.

With `C=C[C@]1(C)C=C2C[C@@H](O)[C@H]3C(C)(C)CC[C@H](O)[C@]3(C)[C@@]2(O)CC1` the Activity (AGS [22]) was “Active”.

For `C=C[C@]1(C)C=C2[C@@H](O)C[C@H]3C(C)(C)CCC[C@]3(C)[C@@]2(O)[C@H](O)C1`, the Activity (AGS [23]) was “Active”.

For `C=C[C@]1(C)C=C2CC[C@H]3C(C)(C)CC[C@H](O)[C@]3(C)[C@@]2(O)CC1`, the Activity (AGS [24]) was “Active”.

For `C=C[C@]1(C)C=C2C[C@@H](O)[C@H]3C(C)(C)CCC(=O)[C@]3(C)[C@@]2(O)CC1`, the Activity (AGS [1]) was “Active”.

In the case of `C=C[C@]1(C)C=C2[C@H](O)[C@@H](OC(C)=O)[C@H]3C(C)(C)CC[C@H](O)[C@]3(C)[C@@]2(O)CC1`, the Activity (AGS [23]) is reported as “Active”.

With `C=C[C@@]1(C)CCC2=C(C[C@@H](O)[C@H]3C(C)(C)CC[C@H](O)[C@]23C)C1=O` the Activity (AGS [25]) was “Active”.

With `C=C[C@]1(C)C=C2CC[C@H]3C(C)(C)C[C@H](O)[C@H](O)[C@]3(C)[C@H]2CC1` the Activity (AGS [23]) was “Active”.

For `C=C[C@]1(C)C=C2[C@H](O)C[C@H]3C(C)(C)CC[C@H](O)[C@]3(C)[C@@]2(O)CC1`, the Activity (AGS [26]) was “Active”.

In the case of `C=C[C@]1(C)C=C2[C@H](O)[C@@H](OC(C)=O)[C@H]3C(C)(C)CCC[C@]3(C)[C@@]2(O)CC1`, the Activity (AGS [23]) is reported as “Active”.

For `C=C[C@@]1(C)CCC2=C(C[C@@H](O)[C@H]3C(C)(C)CCC[C@]23C)[C@H]1O`, the Activity (AGS [27]) was “Active”.

In the case of `C=C[C@@]1(C)CCC2=C([C@H](O)[C@@H](O)[C@H]3C(C)(C)CCC[C@]23C)[C@@H]1OC`, the Activity (AGS [26]) is reported as “Active”.

With `C=C[C@]1(C)C=C2C[C@@H](OC(C)=O)[C@H]3C(C)(C)CCC(=O)[C@]3(C)[C@@]2(O)CC1` the Activity (AGS [1]) was “Active”.

In the case of `C=C[C@]1(C)C=C2C[C@@H](O)[C@H]3C(C)(C)[C@H](O)C[C@H](O)[C@]3(C)[C@H]2CC1`, the Activity (AGS [27]) is reported as “Active”.

With `CC1=C[C@@H](O)[C@H](C(C)C)CC1=O` the Activity (AGS [25]) was “Active”.

With `C=C[C@@]1(C)C=C2CC[C@H]3C(C)(C)CC[C@H](O)[C@]3(C)[C@H]2[C@H](O)C1` the Activity (AGS [23]) was “Active”.

In the case of `C=C[C@@]1(C)CCC2=C([C@H](OC)[C@@H](O)[C@H]3C(C)(C)CCC[C@]23C)[C@@H]1OC`, the Activity (AGS [23]) is reported as “Active”.
